The values below come from ChEMBL document CHEMBL4196173, “Stabilized β-Hairpin Peptide Inhibits Insulin Degrading Enzyme” (J Med Chem, 2018).

One data set addresses T1, Insulin-degrading enzyme (Mus musculus, UniProt Q9JHR7).
T1 sequence (Q9JHR7 whole entry): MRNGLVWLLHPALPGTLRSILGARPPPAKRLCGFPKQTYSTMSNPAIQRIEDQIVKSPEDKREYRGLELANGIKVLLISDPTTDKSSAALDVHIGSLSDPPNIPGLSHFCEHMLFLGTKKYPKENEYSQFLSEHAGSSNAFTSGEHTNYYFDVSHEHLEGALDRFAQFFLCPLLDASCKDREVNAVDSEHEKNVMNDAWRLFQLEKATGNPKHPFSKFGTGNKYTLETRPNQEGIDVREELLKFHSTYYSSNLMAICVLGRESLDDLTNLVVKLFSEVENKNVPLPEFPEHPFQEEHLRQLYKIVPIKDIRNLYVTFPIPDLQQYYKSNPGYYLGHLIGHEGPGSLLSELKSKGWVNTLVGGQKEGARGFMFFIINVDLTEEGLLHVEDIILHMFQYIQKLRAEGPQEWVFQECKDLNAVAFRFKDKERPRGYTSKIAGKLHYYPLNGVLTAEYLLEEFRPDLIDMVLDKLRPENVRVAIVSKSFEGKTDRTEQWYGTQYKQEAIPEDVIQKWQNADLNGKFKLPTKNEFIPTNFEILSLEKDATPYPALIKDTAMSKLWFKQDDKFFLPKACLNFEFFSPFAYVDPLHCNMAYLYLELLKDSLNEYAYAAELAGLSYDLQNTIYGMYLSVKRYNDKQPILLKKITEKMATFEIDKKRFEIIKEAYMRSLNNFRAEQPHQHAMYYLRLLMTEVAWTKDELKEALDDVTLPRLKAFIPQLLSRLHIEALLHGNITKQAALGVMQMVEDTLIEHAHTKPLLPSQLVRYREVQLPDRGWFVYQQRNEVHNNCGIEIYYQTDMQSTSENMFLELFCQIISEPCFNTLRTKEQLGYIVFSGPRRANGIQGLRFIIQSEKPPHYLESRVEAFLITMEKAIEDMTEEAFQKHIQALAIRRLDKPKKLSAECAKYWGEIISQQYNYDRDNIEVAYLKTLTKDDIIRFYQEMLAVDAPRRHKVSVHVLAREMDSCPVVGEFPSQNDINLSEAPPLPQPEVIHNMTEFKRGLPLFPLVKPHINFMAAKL
As to the kind of experiment: Inhibition of mouse His-tagged IDE (42 to 1019 residues) using fluorophore/quencher-tagged RPPGFSAFK(Dnp)-OH peptide as substrate preincubated for 10 mins followed by substrate addition measured over 5 mins by TR-FRET assay.

A short description of data set [1]: Drug uptake in human HeLa cells at 5 uM using FITC-labeled compound after 2 hrs at 310 K by DAPI-staining based confocal microscopy. The format is ADME, cell-based.
The nature of data set [2]: Drug uptake in human HeLa cells at 5 uM using FITC-labeled compound after 2 hrs at 310 K by trypan blue-fluorescence based FACS analysis. The format is ADME, cell-based. The procedure, abridged:
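HeLa cells were grown overnight in DMEM with 10% FBS, then given 5 μM FITC-labelled peptide in FBS-free medium for 2 h at 310 K. Cells were washed with PBS and 0.4% trypan blue, trypsinized and washed. Mean fluorescence was measured by flow cytometry with gated cell counts. Three independent experiments.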

In the next data set the test system is HeLa. Put plainly: Cytotoxicity against human HeLa cells assessed as reduction in cell viability at <300 uM after 24 hrs at 310 K by MTT assay. The format is cell-based. A digest of the protocol: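 HeLa cells were grown overnight in DMEM with 10% FBS, then exposed to serial dilutions starting at 300 μM in medium with 5% FBS for 24 h at 310 K under 5% CO2. MTT was added for a further 4 h and formazan absorbance read at 490 nm. Three independent experiments in duplicate.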
(In general: Formazan colour is commonly taken as a measure of viable cells.)

The nature of data set [3]: Hemolytic activity against mouse RBC at 300 uM after 1 hr at 310 K. It is filed as ADME, cell-based, Erythrocyte. As to conditions: mouse red blood cells (erythrocytes), read-out: Activity; call rule not given here. The procedure, abridged: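 Fresh mouse red cells were washed six times and suspended at 1 × 10^8 cells/mL in PBS. Peptides at 2.3–300 μM were added for 1 h at 310 K. After centrifugation, hemoglobin in the supernatant was read at 576 nm. PBS served as 0% and 0.1% Triton X-100 as 100% lysis. Three independent experiments in duplicate.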

Bridge positions count the residues as written; N and C are the ends. Square brackets hold non-standard residues; d marks the D form. Peptide text beside a SMILES is read from it. * marks the point of attachment. Ileψ(thiazoline)Cys = CC[C@H](C)[C@H](N)C1=N[C@H](C(=O)*)CS1; dOrn = NCCC[C@@H](N)C(=O)O

`CC(C)C[C@H](NC(=O)[C@H](C)NC(=O)[C@H](CCC(=O)O)NC(=O)[C@@H]1CCCN1C(=O)[C@H]1CCCN1C(=O)[C@H](Cc1ccccc1)NC(=O)[C@H](CCCNC(=N)N)NC(=O)[C@H](Cc1c[nH]c2ccccc12)NC(=O)[C@@H](N)CCC(=O)O)C(=O)N[C@@H](Cc1ccc(O)cc1)C(=O)N[C@@H](CC(C)C)C(=O)N[C@H](C(N)=O)C(C)C` displayed an IC50 against Insulin-degrading enzyme of 86 nM. In turn, `CC(C)C[C@H](NC(=O)[C@H](C)NC(=O)[C@H](CCC(=O)O)NC(=O)[C@@H]1CCCN1C(=O)[C@H]1CCCN1C(=O)[C@H](Cc1ccccc1)NC(=O)[C@@H](N)CCCNC(=N)N)C(=O)N[C@@H](Cc1ccc(O)cc1)C(=O)N[C@@H](CC(C)C)C(=O)N[C@H](C(N)=O)C(C)C` returned an IC50 against Insulin-degrading enzyme greater than 20000 nM. In the case of `CC(C)C[C@H](NC(=O)[C@@H]1CNC(=O)C[C@H](NC(=O)[C@H](Cc2ccccc2)NC(=O)[C@H](CCCNC(=N)N)NC(=O)[C@H](Cc2c[nH]c3ccccc23)NC(=O)[C@@H](N)CCC(=O)O)C(=O)NCC(=O)NCC(=O)NCC(=O)N2CCC[C@@H]2C(=O)N2CCC[C@H]2C(=O)N[C@@H](CCC(=O)O)C(=O)N1)C(=O)N[C@@H](Cc1ccc(O)cc1)C(=O)N[C@@H](CC(C)C)C(=O)N[C@H](C(=O)N[C@@H](CS)C(=O)NCC(N)=O)C(C)C`, the Drug uptake entry in data set [1] and in data set [2] was “Active” throughout. Moreover, the IC50 against Insulin-degrading enzyme is 44 nM. `CC(C)C[C@H](NC(=O)[C@H](C)NC(=O)[C@H](CCC(=O)O)NC(=O)[C@@H]1CCCN1C(=O)[C@H]1CCCN1C(=O)[C@H](Cc1ccccc1)NC(=O)[C@H](CCCNC(=N)N)NC(=O)[C@H](Cc1c[nH]c2ccccc12)NC(=O)[C@@H](N)CCC(=O)O)C(=O)N[C@@H](Cc1ccc(O)cc1)C(N)=O`: the IC50 on Insulin-degrading enzyme turned out to be 601 nM. As to `CC(=O)N[C@@H](CCC(=O)O)C(=O)N[C@@H](Cc1ccccc1)C(=O)N[C@@H](CC(C)C)C(=O)N[C@@H](Cc1c[nH]c2ccccc12)C(=O)N[C@@H](C)C(=O)NCC(=O)N1CCC[C@@H]1C(=O)N1CCC[C@H]1C(=O)N[C@@H](Cc1ccc(O)cc1)C(=O)N[C@@H](C)C(=O)N[C@@H](CS)C(=O)N[C@H](C(=O)NCC(=O)N[C@@H](CCCNC(=N)N)C(=O)N[C@@H](CC(C)C)C(=O)N[C@@H](CCC(=O)O)C(N)=O)C(C)C`, in the data set with HeLa, the Activity entry is given as “Non-Toxic”. Also, the hemolysis at 1 h, 300 µM in data set [3] is less than 10%. At Insulin-degrading enzyme, `CC(C)C[C@H](NC(=O)[C@H](C)NC(=O)[C@@H](N)CCC(=O)O)C(=O)N[C@@H](Cc1ccc(O)cc1)C(=O)N[C@@H](CC(C)C)C(=O)N[C@H](C(=O)N[C@@H](CS)C(=O)NCC(=O)N1CCC[C@@H]1C(=O)N1CCC[C@H]1C(=O)N[C@@H](Cc1ccccc1)C(=O)N[C@@H](CCCNC(=N)N)C(=O)N[C@@H](Cc1c[nH]c2ccccc12)C(=O)N[C@@H](CCC(=O)O)C(N)=O)C(C)C` came in with an IC50 of 170 nM. As for `CC(C)C[C@H](NC(=O)[C@H](C)NC(=O)[C@H](CCC(=O)O)NC(=O)[C@@H]1CCCN1C(=O)[C@H]1CCCN1C(=O)[C@H](Cc1ccccc1)NC(=O)[C@H](CCCNC(=N)N)NC(=O)[C@H](Cc1c[nH]c2ccccc12)NC(=O)[C@@H](N)CCC(=O)O)C(=O)N[C@@H](Cc1ccc(O)cc1)C(=O)N[C@@H](CC(C)C)C(=O)N[C@H](C(=O)N[C@H](CS)C(=O)NCC(N)=O)C(C)C`, the Drug uptake result in data set [1] and in data set [2] was “Active” throughout. This compound also displayed a half-inhibitory concentration (IC50) against Insulin-degrading enzyme of 74 nM. For `CC(C)C[C@H](NC(=O)[C@H](C)NC(=O)[C@H](CCC(=O)O)NC(=O)[C@@H]1CCCN1C(=O)[C@H]1CCCN1C(=O)[C@H](Cc1ccccc1)NC(=O)[C@@H](N)CCCNC(=N)N)C(=O)N[C@@H](Cc1ccc(O)cc1)C(N)=O`, the IC50 on Insulin-degrading enzyme is greater than 20000 nM.

In turn, `CC(C)C[C@H](NC(=O)[C@@H]1CSC[C@H](NC(=O)[C@H](Cc2ccccc2)NC(=O)[C@H](CCCNC(=N)N)NC(=O)[C@H](Cc2c[nH]c3ccccc23)NC(=O)[C@@H](N)CCC(=O)O)C(=O)NCC(=O)NCC(=O)NCC(=O)N2CCC[C@@H]2C(=O)N2CCC[C@H]2C(=O)N[C@@H](CCC(=O)O)C(=O)N1)C(=O)N[C@@H](Cc1ccc(O)cc1)C(=O)N[C@@H](CC(C)C)C(=O)N[C@H](C(=O)N[C@H](CS)C(=O)NCC(N)=O)C(C)C` returned an IC50 against Insulin-degrading enzyme of 77 nM. Same read-out and setting: the result for `CC[C@H](C)[C@H](N)C1=N[C@H](C(=O)N[C@@H](CC(C)C)C(=O)N[C@H](CCC(=O)O)C(=O)N[C@H](C(=O)N[C@H]2CCCCNC(=O)[C@H](CC(N)=O)NC(=O)[C@@H](CC(=O)O)NC(=O)[C@H](Cc3cnc[nH]3)NC(=O)[C@@H](Cc3ccccc3)NC(=O)[C@H]([C@@H](C)CC)NC(=O)[C@@H](CCCN)NC2=O)[C@@H](C)CC)CS1` [BACITRACIN] ({Ileψ(thiazoline)Cys}-L[dE]IK[dOrn]I[dF]H[dD]N; lactam 4-C) reads greater than 200000 nM. Take `CC(C)C[C@H](NC(=O)[C@H](C)NC(=O)[C@H](CCC(=O)O)NC(=O)CNC(=O)CNC(=O)[C@H](Cc1ccccc1)NC(=O)[C@H](CCCNC(=N)N)NC(=O)[C@H](Cc1c[nH]c2ccccc12)NC(=O)[C@@H](N)CCC(=O)O)C(=O)N[C@@H](Cc1ccc(O)cc1)C(=O)N[C@@H](CC(C)C)C(=O)N[C@H](C(=O)N[C@@H](CS)C(=O)NCC(N)=O)C(C)C` (H-EWRFGGEALYLVCG-NH2): the Drug uptake entry in data set [1] and in data set [2] was “Active” throughout. On Insulin-degrading enzyme, this compound came in with an IC50 of 300 nM. In addition, the hemolysis at 1 h, 300 µM in data set [3] is less than 10%. As for `CC(C)C[C@H](NC(=O)[C@H](C)NC(=O)[C@@H](N)CCC(=O)O)C(=O)N[C@@H](Cc1ccc(O)cc1)C(=O)N[C@@H](CC(C)C)C(=O)N[C@H](C(=O)N[C@@H](CS)C(=O)NCC(N)=O)C(C)C` (H-EALYLVCG-NH2), inhibition against Insulin-degrading enzyme was half-maximal at 230 nM (IC50). Same read-out and setting: the figure for `CC(C)C[C@H](NC(=O)[C@@H]1CSC[C@H](NC(=O)[C@H](Cc2ccccc2)NC(=O)[C@H](CCCNC(=N)N)NC(=O)[C@H](Cc2c[nH]c3ccccc23)NC(=O)[C@@H](N)CCC(=O)O)C(=O)NCC(=O)N2CCC[C@@H]2C(=O)N2CCC[C@H]2C(=O)N[C@@H](CCC(=O)O)C(=O)N1)C(=O)N[C@@H](Cc1ccc(O)cc1)C(=O)N[C@@H](CC(C)C)C(=O)N[C@H](C(=O)N[C@H](CS)C(=O)NCC(N)=O)C(C)C` is 60 nM.

Broadly, the IC50 is the midpoint of a concentration-inhibition curve. Read a high IC50 as a need for much substance.
